According to ChEMBL document CHEMBL4052702 (Bioorg Med Chem Lett, 2017):

Assays:
Homo sapiens [1] = species: Homo sapiens; assay: Inhibition of HDAC in human HeLa-S3 cells lysates assessed as remaining enzyme activity at 7.5 x 10^-7 M pre-incubated for 15 mins before HDAC-Glo I/II substrate addition and measured after 30 mins post substrate addition; type: cell-free
Histone deacetylase 2 [2] = target: T1, Histone deacetylase 2 (Homo sapiens, UniProt Q92769); assay: Inhibition of HDAC2 (unknown origin) assessed as remaining enzyme activity at 4 x 10^-6 M by ELISA-based assay
T1 sequence (Q92769 whole entry): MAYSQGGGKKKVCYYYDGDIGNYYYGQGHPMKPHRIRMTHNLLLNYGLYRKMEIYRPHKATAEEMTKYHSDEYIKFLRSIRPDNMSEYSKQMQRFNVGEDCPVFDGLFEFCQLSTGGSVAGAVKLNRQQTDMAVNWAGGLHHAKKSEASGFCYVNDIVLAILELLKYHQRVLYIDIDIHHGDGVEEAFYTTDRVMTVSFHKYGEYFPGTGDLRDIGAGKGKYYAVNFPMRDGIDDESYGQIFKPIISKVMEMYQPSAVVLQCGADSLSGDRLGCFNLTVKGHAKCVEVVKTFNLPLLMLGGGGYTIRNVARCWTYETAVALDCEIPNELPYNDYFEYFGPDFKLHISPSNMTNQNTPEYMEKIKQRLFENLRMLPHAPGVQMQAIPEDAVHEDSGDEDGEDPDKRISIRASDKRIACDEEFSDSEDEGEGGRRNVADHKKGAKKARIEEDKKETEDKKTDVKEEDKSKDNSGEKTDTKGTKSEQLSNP

Histone deacetylase 2 [3] = target: T1, Histone deacetylase 2; assay: Inhibition of HDAC2 (unknown origin) assessed as remaining enzyme activity at 5 x 10^-7 M by ELISA-based assay
[4] = target: T2, Protein deacetylase HDAC6 (Homo sapiens) (UniProt Q9UBN7); assay: Inhibition of HDAC6 (unknown origin) assessed as remaining enzyme activity at 2 x 10^-7 M by ELISA-based assay
T2 sequence (whole entry): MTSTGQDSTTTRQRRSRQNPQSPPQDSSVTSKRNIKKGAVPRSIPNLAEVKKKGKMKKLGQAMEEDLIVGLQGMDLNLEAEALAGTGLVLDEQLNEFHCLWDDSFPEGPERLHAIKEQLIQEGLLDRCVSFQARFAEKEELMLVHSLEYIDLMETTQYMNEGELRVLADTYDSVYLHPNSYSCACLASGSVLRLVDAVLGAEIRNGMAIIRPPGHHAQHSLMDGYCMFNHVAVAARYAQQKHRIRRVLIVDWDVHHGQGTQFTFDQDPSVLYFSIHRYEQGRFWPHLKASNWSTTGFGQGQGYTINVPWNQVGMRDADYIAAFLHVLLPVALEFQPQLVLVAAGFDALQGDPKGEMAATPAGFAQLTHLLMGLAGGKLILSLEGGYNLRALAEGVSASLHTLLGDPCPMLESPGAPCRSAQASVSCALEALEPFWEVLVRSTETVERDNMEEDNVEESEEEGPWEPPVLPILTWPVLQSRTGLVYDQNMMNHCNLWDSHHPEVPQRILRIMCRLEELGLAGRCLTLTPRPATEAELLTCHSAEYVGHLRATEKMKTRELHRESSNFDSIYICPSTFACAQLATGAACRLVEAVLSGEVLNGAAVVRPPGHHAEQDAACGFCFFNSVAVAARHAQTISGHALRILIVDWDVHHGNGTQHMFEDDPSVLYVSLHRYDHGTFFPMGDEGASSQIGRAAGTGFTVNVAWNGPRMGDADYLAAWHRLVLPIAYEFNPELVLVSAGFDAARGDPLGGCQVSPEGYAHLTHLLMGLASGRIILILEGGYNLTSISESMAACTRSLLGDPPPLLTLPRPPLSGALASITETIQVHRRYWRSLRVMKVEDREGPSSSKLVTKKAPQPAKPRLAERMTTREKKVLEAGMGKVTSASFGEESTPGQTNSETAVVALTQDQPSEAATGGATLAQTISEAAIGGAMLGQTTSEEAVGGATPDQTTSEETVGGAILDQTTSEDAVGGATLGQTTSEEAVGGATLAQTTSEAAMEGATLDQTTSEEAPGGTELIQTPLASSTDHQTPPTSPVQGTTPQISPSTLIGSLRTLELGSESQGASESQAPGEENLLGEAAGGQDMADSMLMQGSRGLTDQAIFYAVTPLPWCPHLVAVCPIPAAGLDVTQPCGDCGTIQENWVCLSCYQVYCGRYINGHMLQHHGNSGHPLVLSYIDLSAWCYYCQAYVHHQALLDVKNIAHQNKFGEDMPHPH

Histone deacetylase 3 [5] = target: T3, Histone deacetylase 3 (Homo sapiens, UniProt O15379); assay: Inhibition of HDAC3 (unknown origin) assessed as remaining enzyme activity at 0.25 uM by ELISA-based assay
T3 sequence (O15379 whole entry, canonical isoform): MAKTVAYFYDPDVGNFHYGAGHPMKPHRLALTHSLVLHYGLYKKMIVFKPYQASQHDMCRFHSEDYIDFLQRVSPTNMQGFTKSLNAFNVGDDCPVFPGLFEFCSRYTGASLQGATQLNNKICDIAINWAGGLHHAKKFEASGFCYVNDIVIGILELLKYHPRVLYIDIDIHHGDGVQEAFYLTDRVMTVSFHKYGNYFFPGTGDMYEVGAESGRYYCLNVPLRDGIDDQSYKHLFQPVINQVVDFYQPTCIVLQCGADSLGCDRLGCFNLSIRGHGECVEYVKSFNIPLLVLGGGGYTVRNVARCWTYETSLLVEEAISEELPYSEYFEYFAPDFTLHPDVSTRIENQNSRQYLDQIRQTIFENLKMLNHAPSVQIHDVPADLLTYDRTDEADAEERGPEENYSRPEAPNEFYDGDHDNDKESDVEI
Outline: (§1)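 Isoform screen by ELISA-based HDAC activity assay against HDAC1, HDAC2, HDAC3 and HDAC6. Each analog was tested at one final concentration: 0.025, 0.125, 0.25 or 1.25 µM. Read-out is percent deacetylase activity remaining, given as the mean with standard error of at least two independent trials.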

Histone deacetylase 2 [6] = target: T1, Histone deacetylase 2; assay: Inhibition of HDAC2 (unknown origin) assessed as remaining enzyme activity at 0.25 uM by ELISA-based assay; outline: as §1
Homo sapiens [7] = species: Homo sapiens; assay: Inhibition of HDAC in human HeLa-S3 cells lysates assessed as remaining enzyme activity at 1.25 x 10^-6 M pre-incubated for 15 mins before HDAC-Glo I/II substrate addition and measured after 30 mins post substrate addition; type: cell-free
Histone deacetylase 3 [8] = target: T3, Histone deacetylase 3; assay: Inhibition of HDAC3 (unknown origin) assessed as remaining enzyme activity at 1.25 uM by ELISA-based assay; outline: as §1
Homo sapiens [9] = species: Homo sapiens; assay: Inhibition of HDAC in human HeLa-S3 cells lysates assessed as remaining enzyme activity at 5 x 10^-6 M pre-incubated for 15 mins before HDAC-Glo I/II substrate addition and measured after 30 mins post substrate addition; type: cell-free
Histone deacetylase 2 [10] = target: T1, Histone deacetylase 2; assay: Inhibition of HDAC2 (unknown origin) assessed as remaining enzyme activity at 1.25 uM by ELISA-based assay; outline: as §1
Homo sapiens [11] = species: Homo sapiens; assay: Inhibition of HDAC in human HeLa-S3 cells lysates assessed as remaining enzyme activity at 1 x 10^-5 M pre-incubated for 15 mins before HDAC-Glo I/II substrate addition and measured after 30 mins post substrate addition; type: cell-free
Histone deacetylase 1 [12] = target: T4, Histone deacetylase 1 (Homo sapiens, UniProt Q13547); assay: Inhibition of HDAC1 (unknown origin) assessed as remaining enzyme activity at 8 x 10^-6 M by ELISA-based assay
T4 sequence (Q13547 whole entry): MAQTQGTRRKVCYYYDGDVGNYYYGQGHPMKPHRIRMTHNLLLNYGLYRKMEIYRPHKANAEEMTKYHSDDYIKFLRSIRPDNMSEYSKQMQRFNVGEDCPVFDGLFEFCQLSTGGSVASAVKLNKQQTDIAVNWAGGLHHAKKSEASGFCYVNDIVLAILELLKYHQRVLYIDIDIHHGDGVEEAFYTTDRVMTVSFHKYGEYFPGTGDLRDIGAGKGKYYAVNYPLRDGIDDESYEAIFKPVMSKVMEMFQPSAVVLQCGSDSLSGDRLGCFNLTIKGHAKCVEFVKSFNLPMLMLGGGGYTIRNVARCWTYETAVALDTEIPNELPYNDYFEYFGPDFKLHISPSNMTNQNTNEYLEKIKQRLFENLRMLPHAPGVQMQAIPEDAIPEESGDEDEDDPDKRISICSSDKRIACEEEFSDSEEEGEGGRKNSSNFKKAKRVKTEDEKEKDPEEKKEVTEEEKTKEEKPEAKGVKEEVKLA

Histone deacetylase 2 [13] = target: T1, Histone deacetylase 2; assay: Inhibition of HDAC2 (unknown origin) assessed as remaining enzyme activity at 1.6 x 10^-5 M by ELISA-based assay
Histone deacetylase 3 [14] = target: T3, Histone deacetylase 3; assay: Inhibition of HDAC3 (unknown origin) assessed as remaining enzyme activity at 8 x 10^-6 M by ELISA-based assay
Histone deacetylase 3 [15] = target: T3, Histone deacetylase 3; assay: Inhibition of HDAC3 (unknown origin) assessed as remaining enzyme activity at 1.6 x 10^-5 M by ELISA-based assay
Histone deacetylase 1 [16] = target: T4, Histone deacetylase 1; assay: Inhibition of HDAC1 (unknown origin) assessed as remaining enzyme activity at 1.25 uM by ELISA-based assay; outline: as §1
[17] = target: T2, Protein deacetylase HDAC6 (Homo sapiens); assay: Inhibition of HDAC6 (unknown origin) assessed as remaining enzyme activity at 1.25 uM by ELISA-based assay
Outline: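 Single-concentration isoform screen using an ELISA-based HDAC activity assay, run in parallel against HDAC1, HDAC2, HDAC3 and HDAC6. Read-out is percent deacetylase activity remaining, given as the mean of at least two independent trials with standard error.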

Homo sapiens [18] = species: Homo sapiens; assay: Inhibition of HDAC in human HeLa-S3 cells lysates assessed as remaining enzyme activity at 2 x 10^-5 M pre-incubated for 15 mins before HDAC-Glo I/II substrate addition and measured after 30 mins post substrate addition; type: cell-free
Histone deacetylase 2 [19] = target: T1, Histone deacetylase 2; assay: Inhibition of HDAC2 (unknown origin) assessed as remaining enzyme activity at 8 x 10^-6 M by ELISA-based assay
Homo sapiens [20] = species: Homo sapiens; assay: Inhibition of HDAC in human HeLa-S3 cells lysates assessed as remaining enzyme activity at 2.5 x 10^-6 M pre-incubated for 15 mins before HDAC-Glo I/II substrate addition and measured after 30 mins post substrate addition; type: cell-free

Row | Structure (SMILES) | Activity (Homo sapiens [1]) [%] | Activity (Histone deacetylase 2 [2]) [%] | Activity (Histone deacetylase 2 [3]) [%] | Activity [4] [%] | Activity (Histone deacetylase 3 [5]) [%] | Activity (Histone deacetylase 2 [6]) [%] | Activity (Homo sapiens [7]) [%] | Activity (Histone deacetylase 3 [8]) [%] | Activity (Homo sapiens [9]) [%] | Activity (Histone deacetylase 2 [10]) [%] | Activity (Homo sapiens [11]) [%] | Activity (Histone deacetylase 1 [12]) [%] | Activity (Histone deacetylase 2 [13]) [%] | Activity (Histone deacetylase 3 [14]) [%] | Activity (Histone deacetylase 3 [15]) [%] | Activity (Histone deacetylase 1 [16]) [%] | Activity [17] [%] | Activity (Homo sapiens [18]) [%] | Activity (Histone deacetylase 2 [19]) [%] | Activity (Homo sapiens [20]) [%]
1 | CCCCC(CCCC(=O)NO)CCC(=O)Nc1ccccc1 (stereo not drawn) | 101 | 25 | 73 | 60 | 74 to 92 | 83 |  |  |  |  |  |  |  |  |  |  |  |  |  | 
2 | CCCCCCC(CCCC(=O)NO)CCC(=O)Nc1ccccc1 (stereo not drawn) |  | 41 |  | 66 |  |  | 92 | 71 | 58 | 72 | 35 | 22 | 14 | 27 | 12 | 64 | 28 | 15 | 21 | 83
3 | O=C(CCCC(CCC(=O)Nc1ccccc1)Cc1ccccc1)NO (stereo not drawn) |  | 49 |  | 54 |  |  | 93 | 74 | 56 | 74 | 33 | 27 | 19 | 43 | 23 | 69 | 17 | 17 | 30 | 78
